In ChEMBL document CHEMBL3739352, “Anticonvulsant activity, crystal structures, and preliminary safety evaluation of N-trans-cinnamoyl derivatives of selected (un)modified aminoalkanols” (Eur J Med Chem, 2016):
Calls of active or inactive are those of the source. The rule behind the calls is not given here.

What was measured:
[1] = system: Mus musculus; test: Neurotoxicity in albino Carworth Farms No.1 mouse at 300 mg/kg, ip after 0.5 hrs by rotarod test; assay type: toxicity, organism-based; settings: in vivo
Method in brief: (§1)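 Mice (albino Carworth Farms No.1) were dosed i.p. at 30, 100 or 300 mg/kg in 0.5% methylcellulose. They were tested 0.5 and 4 h later on a 1-inch knurled rod rotating at 6 rpm. Neurotoxicity was scored if a mouse could not stay on the rod for at least 1 min in each of three trials. Results are given as animals toxic/animals tested, with deaths noted.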

[2] = system: Mus musculus; test: Anticonvulsant activity in albino Carworth Farms No.1 mouse assessed as protection against subcutaneous dosed pentetrazol-induced seizures at 300 mg/kg, ip after 0.5 hrs; assay type: functional, organism-based
Method in brief: (§2)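 Mouse i.p. screen in Carworth Farms No.1 albino mice at 30, 100 or 300 mg/kg in 0.5% methylcellulose. Testing was at 0.5 and 4 h after injection, by maximal electroshock or by subcutaneous pentetrazol challenge. Scoring was number protected / number used.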

[3] = system: Mus musculus; test: Anticonvulsant activity in albino Carworth Farms No.1 mouse assessed as protection against subcutaneous dosed pentetrazol-induced seizures at 100 mg/kg, ip after 4 hrs; assay type: functional, organism-based; method in brief: as §2
[4] = system: Mus musculus; test: Anticonvulsant activity in albino Carworth Farms No.1 mouse assessed as protection against subcutaneous dosed pentetrazol-induced seizures at 100 mg/kg, ip after 0.5 hrs; assay type: functional, organism-based; method in brief: as §2
[5] = system: Mus musculus; test: Anticonvulsant activity in albino Carworth Farms No.1 mouse assessed as protection against subcutaneous dosed pentetrazol-induced seizures at 30 mg/kg, ip after 4 hrs; assay type: functional, organism-based; method in brief: as §2
[6] = system: Mus musculus; test: Anticonvulsant activity in albino Carworth Farms No.1 mouse assessed as protection against maximal electroshock-induced seizures at 300 mg/kg, ip after 4 hrs; assay type: functional, organism-based; method in brief: as §2
[7] = system: Mus musculus; test: Anticonvulsant activity in albino Carworth Farms No.1 mouse assessed as protection against maximal electroshock-induced seizures at 100 mg/kg, ip after 4 hrs; assay type: functional, organism-based; method in brief: as §2
[8] = system: Mus musculus; test: Anticonvulsant activity in albino Carworth Farms No.1 mouse assessed as protection against maximal electroshock-induced seizures at 30 mg/kg, ip after 4 hrs; assay type: functional, organism-based; method in brief: as §2
[9] = system: Salmonella typhimurium; test: Mutagenicity in Salmonella typhimurium TA98 assessed as number of revertants at 500 ug/plate by Ames test (reference value: 23 +/- 3); assay type: toxicity, organism-based; settings: salmonella enterica subsp. enterica serovar typhimurium
[10] = system: Salmonella typhimurium; test: Mutagenicity in Salmonella typhimurium TA98 assessed as number of revertants at 1000 ug/plate by Ames test (reference value: 23 +/- 3); assay type: toxicity, organism-based; settings: salmonella enterica subsp. enterica serovar typhimurium
[11] = system: Salmonella typhimurium; test: Mutagenicity in Salmonella typhimurium TA100 assessed as mutagenic index at 100 ug/plate by Ames test; assay type: toxicity, organism-based; settings: salmonella enterica subsp. enterica serovar typhimurium
Method in brief: (§3)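 Ames preincubation test. Strain culture was grown 12 h at 37 °C in nutrient broth, then mixed with compound in DMSO (final 4, 20, 100, 500, 1000 per plate) and buffer in top agar with trace histidine. This was plated on glucose minimal agar for 48 h at 37 °C. Mutagenic index = revertants with compound / DMSO control revertants, from three independent repeats.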

[12] = system: Salmonella typhimurium; test: Mutagenicity in Salmonella typhimurium TA100 assessed as mutagenic index at 500 ug/plate by Ames test; assay type: toxicity, organism-based; settings: salmonella enterica subsp. enterica serovar typhimurium; method in brief: as §3
[13] = system: Salmonella typhimurium; test: Mutagenicity in Salmonella typhimurium TA100 assessed as assessed as mutagenic index at 1000 ug/plate by Ames test; assay type: toxicity, organism-based; settings: salmonella enterica subsp. enterica serovar typhimurium; method in brief: as §3
[14] = system: Salmonella typhimurium; test: Mutagenicity in Salmonella typhimurium TA1535 assessed as assessed as mutagenic index at 4 ug/plate by Ames test; assay type: toxicity, organism-based; settings: salmonella enterica subsp. enterica serovar typhimurium; method in brief: as §3
[15] = system: Salmonella typhimurium; test: Mutagenicity in Salmonella typhimurium TA1535 assessed assessed as mutagenic index at 100 ug/plate by Ames test; assay type: toxicity, organism-based; settings: salmonella enterica subsp. enterica serovar typhimurium
[16] = system: Salmonella typhimurium; test: Mutagenicity in Salmonella typhimurium TA98 assessed as mutagenic index at 4 ug/plate by Ames test; assay type: toxicity, organism-based; settings: salmonella enterica subsp. enterica serovar typhimurium
[17] = system: Salmonella typhimurium; test: Mutagenicity in Salmonella typhimurium TA98 assessed as mutagenic index at 20 ug/plate by Ames test; assay type: toxicity, organism-based; settings: salmonella enterica subsp. enterica serovar typhimurium
[18] = system: Salmonella typhimurium; test: Mutagenicity in Salmonella typhimurium TA98 assessed as mutagenic index at 100 ug/plate by Ames test; assay type: toxicity, organism-based; settings: salmonella enterica subsp. enterica serovar typhimurium
[19] = system: Salmonella typhimurium; test: Mutagenicity in Salmonella typhimurium TA98 assessed as mutagenic index at 1000 ug/plate by Ames test; assay type: toxicity, organism-based; settings: salmonella enterica subsp. enterica serovar typhimurium
[20] = system: Mus musculus; test: Neurotoxicity in albino Carworth Farms No.1 mouse at 100 mg/kg, ip after 4 hrs by rotarod test; assay type: toxicity, organism-based; settings: in vivo; method in brief: as §1
[21] = system: Mus musculus; test: Neurotoxicity in albino Carworth Farms No.1 mouse at 300 mg/kg, ip after 4 hrs by rotarod test; assay type: toxicity, organism-based; settings: in vivo; method in brief: as §1
[22] = Lipophilicity of the compound using 90% methanol in water at 1 mg/ml by RT-TLC analysis; assay type: physicochemical; settings: buffer
Method in brief: (§4)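 Reversed-phase TLC with a methanol–water mobile phase at the stated methanol content (v/v). Compounds were spotted from 1 mg/mL methanol solutions after 1 h chamber saturation and located under UV light. Rf was measured and RM = log(1/Rf − 1) calculated.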

[23] = Lipophilicity of the compound using 75% methanol in water at 1 mg/ml by RT-TLC analysis; assay type: physicochemical; settings: buffer; method in brief: as §4
[24] = Lipophilicity of the compound using 65% methanol in water at 1 mg/ml by RT-TLC analysis; assay type: physicochemical; settings: buffer; method in brief: as §4
[25] = Lipophilicity of the compound at 1 mg/ml by RT-TLC analysis relative to 0% methanol; assay type: physicochemical; settings: methanol/water
Method in brief: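 Reversed-phase TLC used methanol–water mobile phases of 95–65% methanol. Compounds were applied from 1 mg/mL methanol solutions after 1 h chamber saturation, with UV detection. RM = log(1/Rf − 1) was calculated at each methanol level and extrapolated linearly (RM = RM0 + bC) to 0% methanol to give RM0.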

[26] = system: Salmonella typhimurium; test: Mutagenicity in Salmonella typhimurium TA98 assessed as number of revertants at 100 ug/plate by Ames test (reference value: 23 +/- 3); assay type: toxicity, organism-based; settings: salmonella enterica subsp. enterica serovar typhimurium
[27] = system: Salmonella typhimurium; test: Mutagenicity in Salmonella typhimurium TA98 assessed as number of revertants at 20 ug/plate by Ames test (reference value: 23 +/- 3); assay type: toxicity, organism-based; settings: salmonella enterica subsp. enterica serovar typhimurium
[28] = system: Salmonella typhimurium; test: Mutagenicity in Salmonella typhimurium TA98 assessed as number of revertants at 4 ug/plate by Ames test (reference value: 23 +/- 3); assay type: toxicity, organism-based; settings: salmonella enterica subsp. enterica serovar typhimurium
[29] = system: Salmonella typhimurium; test: Mutagenicity in Salmonella typhimurium TA1535 assessed as number of revertants at 1000 ug/plate by Ames test (reference value: 10 +/- 3); assay type: toxicity, organism-based; settings: salmonella enterica subsp. enterica serovar typhimurium
[30] = system: Salmonella typhimurium; test: Mutagenicity in Salmonella typhimurium TA1535 assessed as number of revertants at 20 ug/plate by Ames test (reference value: 10 +/- 3); assay type: toxicity, organism-based; settings: salmonella enterica subsp. enterica serovar typhimurium
[31] = system: Salmonella typhimurium; test: Mutagenicity in Salmonella typhimurium TA100 assessed as number of revertants at 1000 ug/plate by Ames test (reference value: 77 +/-4); assay type: toxicity, organism-based; settings: salmonella enterica subsp. enterica serovar typhimurium
Method in brief: (§5)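 Salmonella TA100 preincubation Ames assay: overnight-type 12 h broth culture at 37 °C, compound in DMSO at final 4–1000 per plate, top agar with trace histidine, glucose minimal agar, 48 h at 37 °C. Revertant colonies per plate were counted, with a DMSO negative control and a sodium azide positive control. Three independent repetitions were run.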

[32] = system: Salmonella typhimurium; test: Mutagenicity in Salmonella typhimurium TA100 assessed as number of revertants at 500 ug/plate by Ames test (reference value: 77 +/-4); assay type: toxicity, organism-based; settings: salmonella enterica subsp. enterica serovar typhimurium; method in brief: as §5
[33] = system: Salmonella typhimurium; test: Mutagenicity in Salmonella typhimurium TA100 assessed as number of revertants at 100 ug/plate by Ames test (reference value: 77 +/-4); assay type: toxicity, organism-based; settings: salmonella enterica subsp. enterica serovar typhimurium; method in brief: as §5
[34] = system: Salmonella typhimurium; test: Mutagenicity in Salmonella typhimurium TA100 assessed as number of revertants at 4 ug/plate by Ames test (reference value: 77 +/-4); assay type: toxicity, organism-based; settings: salmonella enterica subsp. enterica serovar typhimurium; method in brief: as §5

Compound | Activity [1] | Activity [2] | Activity [3] | Activity [4] | Activity [5] | Activity [6] | Activity [7] | Activity [8] | Activity [9] | Activity [10] | Activity_index [11] | Activity_index [12] | Activity_index [13] | Activity_index [14] | Activity_index [15] | Activity_index [16] | Activity_index [17] | Activity_index [18] | Activity_index [19] | Activity [20] | also measured
CCC(O)CNC(=O)/C=C/c1ccccc1 (racemic) | Non-toxic | Active | inactive | inactive | inactive | inactive | inactive | inactive | 17 | 25 | 0.8 | 0.8 | 0.9 | 0.9 | 0.5 | 0.9 | 0.9 | 0.9 | 1.1 | Non-toxic | Activity [21]: Non-toxic; Rm [22]: -0.52; Rm [23]: -0.18; Rm [24]: 0.19; Rm [25]: 1.937; Activity [26]: 21; Activity [27]: 20; Activity [28]: 19; Activity [29]: 6; Activity [30]: 14; Activity [31]: 72; Activity [32]: 60; Activity [33]: 62; Activity [34]: 60
CC(C)C(CO)NC(=O)/C=C/c1ccccc1 (racemic) | Non-toxic | inactive | inactive | inactive | inactive | Active | inactive | inactive | 16 | 15 | 1 | 1 | 1 | 0.5 | 0.6 | 0.9 | 0.8 | 0.8 | 0.7 | Non-toxic | Activity [21]: Non-toxic; Rm [22]: -0.45; Rm [23]: -0.1; Rm [24]: 0.31; Rm [25]: 2.219; Activity [26]: 19; Activity [27]: 19; Activity [28]: 20; Activity [29]: 7; Activity [30]: 6; Activity [31]: 80; Activity [32]: 79; Activity [33]: 80; Activity [34]: 83
CC(CO)NC(=O)/C=C/c1ccccc1 (racemic) | Non-toxic | Active | inactive | inactive | inactive | Active | inactive | inactive | 24 | 18 | 0.9 | 0.8 | 0.9 | 1.5 | 0.5 | 0.9 | 0.9 | 0.9 | 0.8 | Non-toxic | Activity [21]: Non-toxic; Rm [22]: -0.6; Rm [23]: -0.27; Rm [24]: -0.03; Rm [25]: 1.39; Activity [26]: 21; Activity [27]: 20; Activity [28]: 20; Activity [29]: 6; Activity [30]: 6; Activity [31]: 67; Activity [32]: 65; Activity [33]: 71; Activity [34]: 67
